Assay results from ChEMBL document CHEMBL1123788, “Synthesis and antitumor activity of tropolone derivatives. 5” (J Med Chem, 1987).
In brackets after ≈: the same amount, converted by molar mass. Activity calls are given as the source filed them. The rule behind the calls is not given here.

Key:
[1] = In vitro inhibition of KB cell growth; assay type: functional, cell-based; conditions: Homo sapiens
[2] = tested on: P388; experiment: In vivo antitumor activity against leukemia P388 in mice at 100 mg/kg dosage administered intraperitoneally once a day for 1 and 5 days; assay type: functional, Mus musculus; conditions: route intraperitoneal
In short: (§1)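 Mice bearing P388 leukemia were given the compound intraperitoneally once daily for 1 and 5 days, at doses of 0.6 to 400 mg/kg; single-dose screens were run at 400 mg/kg. Antitumor activity is reported as T/C, %.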

[3] = tested on: P388; experiment: In vivo antitumor activity against leukemia P388 in mice at 400 mg/kg dosage administered intraperitoneally once a day for 1 and 5 days; assay type: functional, Mus musculus; conditions: route intraperitoneal; in short: as §1
[4] = tested on: P388; experiment: In vivo antitumor activity against leukemia P388 in mice at 200 mg/kg dosage administered intraperitoneally once a day for 1 and 5 days; assay type: functional, Mus musculus; conditions: route intraperitoneal; in short: as §1
[5] = tested on: P388; experiment: In vivo antitumor activity against leukemia P388 in mice at 400 mg/kg dosage administered intraperitoneally once a day for 1 and 5 days; compound is inactive; assay type: functional, organism-based; design: dose 400 mg/kg; conditions: Mus musculus; in short: as §1
[6] = tested on: P388; experiment: In vivo antitumor activity against leukemia P388 in mice at 0.6 mg/kg dosage administered intraperitoneally once a day for 1 and 5 days; assay type: functional, Mus musculus; conditions: route intraperitoneal; in short: as §1
[7] = tested on: P388; experiment: In vivo antitumor activity against leukemia P388 in mice at 2.5 mg/kg dosage administered intraperitoneally once a day for 1 and 5 days; assay type: functional, Mus musculus; conditions: route intraperitoneal; in short: as §1
[8] = tested on: P388; experiment: In vivo antitumor activity against leukemia P388 in mice at 5 mg/kg dosage administered intraperitoneally once a day for 1 and 5 days; assay type: functional, Mus musculus; conditions: route intraperitoneal; in short: as §1
[9] = tested on: P388; experiment: In vivo antitumor activity against leukemia P388 in mice at 50 mg/kg dosage administered intraperitoneally once a day for 1 and 5 days; assay type: functional, Mus musculus; conditions: route intraperitoneal; in short: as §1

SMILES	IC50 [1]	T/C [5]	also measured
COc1ccc(C(c2ccc(C(C)C)cc(=O)c2O)c2ccc(C(C)C)cc(OC)c2=O)cc1 (centres undefined)	1.7 µg/mL (≈ 3.69 µM)		T/C [2]: 133%; T/C [3]: 60%; T/C [4]: 148%
C/N=c1\cc(C(C)C)ccc(C(c2ccc(OC)cc2)c2ccc(C(C)C)cc(NC)c2=O)c1O (centres undefined)	100 µg/mL (≈ 212 µM)	inactive	
COc1ccc(C(c2ccc(C(C)C)cc(S)c2=O)c2ccc(C(C)C)cc(S)c2=O)cc1	5.3 µg/mL (≈ 11.1 µM)	inactive	
COc1ccc(C(c2ccc(C(C)C)cc(OC)c2=O)c2ccc(C(C)C)cc(OC)c2=O)cc1	23.5 µg/mL (≈ 49.5 µM)	inactive	
COc1ccc(C(c2ccc(C(C)C)cc(=O)c2O)c2ccc(C(C)C)cc(=O)c2O)cc1	0.5 µg/mL (≈ 1.12 µM)		T/C [6]: 127%; T/C [7]: 134%; T/C [8]: 173%
CCOC(c1ccc(OC)cc1)c1ccc(C(C)C)cc(=O)c1O (centres undefined)	0.5 µg/mL (≈ 1.52 µM)		T/C [2]: 140%; T/C [3]: 140%; T/C [4]: 128%; T/C [9]: 119%
COc1ccc(C(c2ccc(C(C)C)cc(=O)c2OC)c2ccc(C(C)C)cc(OC)c2=O)cc1 (centres undefined)	5.4 µg/mL (≈ 11.4 µM)	inactive	
COc1ccc(C(c2ccc(C(C)C)cc(=O)c2OC)c2ccc(C(C)C)cc(=O)c2OC)cc1		inactive	
CNc1cc(C(C)C)ccc(C(c2ccc(OC)cc2)c2ccc(C(C)C)cc(=O)c2O)c1=O (centres undefined)	50 µg/mL (≈ 109 µM)	inactive	
